Test results taken from PMC6590913 (Journal of medicinal chemistry, 2019).

Legend:
[1] = tested on: Rho/MRTF/SRF-mediated gene transcription (SRE.L); experiment: Gα12-stimulated SRE.L luciferase reporter assay in HEK293T cells; assay type: cell-based; settings: for SRE.L activity: Figure 4, HEK293T cells, analogs with modified thioether
[2] = tested on: Rho/MRTF/SRF-mediated gene transcription (SRE.L); experiment: Gα12-stimulated SRE.L luciferase reporter assay in PC3 cells; assay type: cell-based; settings: for SRE.L activity: Table 2 sidechain SAR, PC3 cells; for IC50: Homo sapiens, PC-3, read-out: SRE.L IC50
Procedure, shortened: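 PC-3 cells plated at 20,000/well in DMEM with 10% FBS. Next day they were lipofected with 56 ng SRE.L luciferase reporter plus 2 ng/well Gα12 Q231L or pcDNA. After 4 h, medium was switched to 0.5% FBS DMEM, and compound or DMSO was added overnight. Viability was then read by WST-1 (450 nm), and cells were lysed for luciferase. Mean of n = 3.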

[3] = tested on: Rho/MRTF/SRF-mediated gene transcription (SRE.L); experiment: SRE.L luciferase reporter assay, cell line not stated; assay type: cell-based; settings: for SRE.L activity: Figure 3, heterocycle and carboxylic acid replacements
Procedure, shortened: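 Gα12-stimulated SRE.L luciferase reporter in transiently transfected PC-3 or HEK293T cells. PC-3 format: 20,000 cells/well in 10% FBS/DMEM, next day co-transfected with SRE.L luciferase reporter plus Gα12 Q231L or empty pcDNA (Lipofectamine 2000). After 4 h, switched to 0.5% FBS/DMEM with test compound or DMSO overnight. WST-1 viability read at 450 nm, then lysis and luciferase read.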

[4] = tested on: bleomycin-induced dermal fibrosis; settings: mice; cited from earlier work
[5] = Cytotoxicity in the SRE.L assay determined by CellTiter-Fluor; assay type: cell-based; settings: human, cells of the SRE.L assay
cells of the SRE.L assay = experiment: as above; assay type: cell-based
CTGF gene expression = experiment: qPCR for LPA-stimulated expression of CTGF in primary dermal fibroblasts; assay type: cell-based, human; settings: for Effect on CTGF gene expression: then LPA 1 h, primary human dermal fibroblasts
[6] = Pharmacokinetic studies in mice; assay type: in vivo, female CD-1 mice; settings: mouse, IV
Procedure, shortened: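 Female CD-1 mice were dosed iv and/or po, with compound in 15% DMSO/15% PEG-400/70% PBS (v/v). Blood (50 μL) was sampled at 0.5, 2, 4 and 7 h, and plasma was frozen at -80 °C. Plasma levels were measured by a validated LC–MS/MS method. Parameters were derived non-compartmentally.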

[7] = tested on: bleomycin-induced dermal fibrosis; experiment: Bleomycin-induced dermal fibrosis in mice; assay type: in vivo, mouse
[8] = tested on: bleomycin-induced lung fibrosis; settings: mice, dose of 300 mg/kg; cited from earlier work

O=C(O)CSCc1nnc(-c2ccc(Cl)cc2Cl)o1 [compound 13, 2-(((5-(2,4-dichlorophenyl)-1,3,4-oxadiazol-2-yl)methyl)thio)acetic acid]
SRE.L activity [1]: almost complete loss in activity

O=C(O)CCCS(=O)(=O)c1nnc(-c2ccc(Cl)cc2Cl)o1 [compound 21, 4-((5-(2,4-dichlorophenyl)-1,3,4-oxadiazol-2-yl)sulfonyl)butanoic acid]
SRE.L activity [1]: activity was lost

CCOC(=O)CCSc1nnc(-c2ccc(Cl)cc2Cl)o1 [compound 6, Ethyl 3-((5-(2,4-dichlorophenyl)-1,3,4-oxadiazol-2-yl)thio)propanoate]
SRE.L activity [2]: maintained activity

c1ccc(-c2nnc(SCCC3OCCCO3)o2)cc1 [compound 28]
SRE.L activity [3]: abolished activity

O=C(O)CCCOc1nnc(-c2ccc(Cl)cc2Cl)o1 [compound 11, 4-((5-(2,4-dichlorophenyl)-1,3,4-oxadiazol-2-yl)oxy)butanoic acid]
SRE.L activity [1]: almost complete loss in activity

COC(=O)c1ccc2c(c1)NC(=O)/C2=C(\Nc1ccc(N(C)C(=O)CN2CCN(C)CC2)cc1)c1ccccc1 [Nintedanib]
Minimum dose effective at preventing bleomycin-induced dermal thickness [4]: 30 mg/kg/day | IC50 [5]: < 30 µM | Cytotoxicity (cells of the SRE.L assay; at 10 uM): some cytotoxicity | Cytotoxicity in the CTGF assay (CTGF gene expression; at 10^−5 M): cytotoxic | CTGF expression, % of DMSO control (CTGF gene expression; at 10^−6 M): 45 % of DMSO control

O=C(O)CCSc1nnc(-c2cccnc2)o1 [compound 22]
SRE.L activity [3]: complete loss in activity

O=C(O)CCCCSc1nnc(-c2ccc(Cl)cc2Cl)o1 [8r, 5-((5-(2,4-dichlorophenyl)-1,3,4-oxadiazol-2-yl)thio)pentanoic acid]
IC50 [2]: 43 nM

O=C(O)CCCSc1nnc(-c2ccc(Cl)cc2Cl)o1 [8q, 4-((5-(2,4-dichlorophenyl)-1,3,4-oxadiazol-2-yl)thio)butanoic acid]
clearance rate relative to 8j [6]: ~3 fold

O=C(O)CCCSc1nnc(-c2ccc(C3CC3)cc2Cl)o1 [19f, 4-((5-(2-chloro-4-cyclopropylphenyl)-1,3,4-oxadiazol-2-yl)thio)butanoic acid]
IC50 [2]: 0.0012 nM | Improvement in SRE.L potency relative to 8s ([1]; Me replaced by c-Pr): 100 fold | Effect on CTGF gene expression (CTGF gene expression; 48 h pre-treatment): neither 8j nor 19f had any significant effect | Potency on CTGF gene expression relative to 8j (CTGF gene expression; 72 h pre-treatment): ~ 100 x | Effect on CTGF gene expression (CTGF gene expression; 72 h pre-treatment): dose-dependently reduced CTGF gene expression | Bleomycin-induced dermal fibrosis ([7]; 3 and 10 mg/kg PO, both doses, 14 days): significantly reduced bleomycin-induced dermal fibrosis | In vivo potency relative to 8j ([7]; bleomycin-induced dermal fibrosis): at least 3 fold

Cc1ccc(=O)n(-c2ccccc2)c1 [Pirfenidone, reference compound]
Concentration above which cytotoxic (cells of the SRE.L assay; CellTiter-Fluor): > 100 µM | IC50 ([3]; read-out: SRE.L assay IC50): > 100 µM | Effect on bleomycin-induced lung fibrosis [8]: attenuate bleomycin-induced lung fibrosis | CTGF expression, % control (CTGF gene expression; at 10^−5 M): 91 % control

CNC(=O)CCSc1nnc(-c2ccc(Cl)cc2Cl)o1 [compound 9, 3-((5-(2,4-dichlorophenyl)-1,3,4-oxadiazol-2-yl)thio)-N-methylpropanamide]
IC50 [2]: > 100000 nM | SRE.L activity [2]: unsuccessful

O=C(O)CCCc1nnc(-c2ccc(Cl)cc2Cl)o1 [compound 29]
SRE.L activity [1]: almost complete loss in activity

O=C(O)CCSc1nnc(-c2ccc(Cl)cc2Cl)o1 [8j, 3-((5-(2,4-dichlorophenyl)-1,3,4-oxadiazol-2-yl)thio)propanoic acid]
Effect on CTGF gene expression (CTGF gene expression; 48 h pre-treatment): neither 8j nor 19f had any significant effect | Effect on CTGF gene expression (CTGF gene expression; 72 h pre-treatment): dose-dependently reduced CTGF gene expression | Bleomycin-induced fibrotic effects (dermal thickness and hydroxyproline content) vs bleomycin/vehicle control ([7]; 10 mg/kg PO, 14 days): significant effects | Bleomycin-induced fibrotic effects (dermal thickness and hydroxyproline content) ([7]; 0.1, 1 and 10 mg/kg/day by oral gavage, 14 days): dose-dependently reduce

O=C(O)CCSc1nnc(-c2ccncc2)o1 [compound 23]
SRE.L activity [3]: complete loss in activity

O=C(O)CSc1nnc(-c2ccc(Cl)cc2Cl)o1 [8p]
IC50 [2]: > 100000 nM | SRE.L activity [2]: activity was completely lost

Cc1occc1-c1nnc(SCCC(=O)O)o1 [compound 24]
SRE.L activity [3]: complete loss in activity

O=C(O)CCCSc1nnc(-c2ccc(Br)cc2Cl)o1 [8x, 4-((5-(4-bromo-2-chlorophenyl)-1,3,4-oxadiazole-2-yl)thio)butanoic acid]
Improvement in SRE.L activity relative to 8q ([1]; 4-Cl replaced by 4-Br): 10 fold
